Compounds with a hit are over-represented: about 0.95% of the library has one in this group of screens.
SUMO HTRF inh = SUMOylation inhibition | hit rate 0.36% among 290,000 | HTRF SUMOylation assay, SAE1/SAE2 + UBC9, in vitro | P63279 | inhibition, % at 35 µM; in the data active means inhibition above about 50%, passing the limit was not always enough
Diaph inh CS = counter-screen for diaphorase-based assays: diaphorase inhibitors and chemical oxidizers; diaphorase resazurin-to-resorufin fluorescence, NADH, 16 min; bacterial (C. kluyveri) enzyme, not human; inhibition, % at 20 µM; hit rate 0.69% among 190,000;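 active means primary screen inhibition at 20 µM above a set limit, cut at about 50% in these data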;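 further: plate controls were DMSO with full reaction for no effect and wells lacking NADH for full effect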
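Assay system – diaphorase enzyme from Clostridium kluyveri · Amount – diaphorase 0.14 U/mL (working solution) · Times – reaction incubation of 16 min at room temperature · Controls – No-NADH positive control and DMSO neutral control · Signal – resorufin fluorescence 544/590 nm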
G6PDH CS = inhibits Leuconostoc G6PDH, flagging false hits in G6PDH-based assays | AID 1020 | hit rate 0.12% among 200,000 | Purified L. mesenteroides G6PDH, diaphorase/resazurin coupled fluorescence, 45 min | inhibition, % at 5 µM; in the data active means inhibition above about 50%
HKDC1 inhibitor = inhibitors of human hexokinase HKDC1; Q2TB90; recombinant HKDC1, G6PDH/diaphorase resazurin coupled fluorescence; inhibition, % at 20 µM; hit rate 0.16% among 340,000;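 active means inhibition above about 35% when tested at 20 µM, limit read from the data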;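 further: plate controls were DMSO wells with enzyme for no effect and DMSO wells lacking enzyme for full effect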
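Incubation: 90 min at room temperature in dark / Material: recombinant HKDC1 (HK5) hexokinase enzyme, produced in-house / Quantity: enzyme 5 µg/mL final / Compound: one dose of 20 µM, 1% DMSO / Reagent: glucose and ATP substrates / Buffer or medium: Tris pH 8.0 buffer with MgCl2, Tween-20, BSA, BME / Technique: resorufin fluorescence at 613 nm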
p97 inhibitor = blocks human p97 ATPase activity; AID 1481; inhibition, % at 8 µM; hit rate 0.42% among 220,000; recombinant p97 ATPase, Kinase-Glo ATP luminescence, 3 h; in the data active means inhibition above about 15%;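 further: 0% = DMSO vehicle and 100% = wells lacking enzyme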
HKDC1 act conf = confirmation of human HKDC1 activators; inhibition, % at 20 µM; hit rate 14% among 740; AID 504708; recombinant HKDC1, G6PDH/diaphorase resazurin fluorescence; hits give low values; shares compounds with HKDC1 inhibitor;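 active means inhibition at or below a set negative limit, negative inhibition meaning the enzyme was activated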
* hit, by the source's call; nt = no result given.

SMILES	SUMO HTRF inh	Diaph inh CS	G6PDH CS	HKDC1 inhibitor	p97 inhibitor	HKDC1 act conf
Cc1cc(C)nc(/N=c2/ssnc2Cl)c1	9	25	6	-137	8	-84*
O=C1C(Nc2ccc(O)cc2)=C/C(=N/S(=O)(=O)c2cccs2)c2ccccc21	48	-12	47	60*	13	57
CCc1nc2c(c(=O)c3ccccc3n2C)c(=O)n1C1CCCCCC1	24	16	0	1	5	nt
COc1ccc(-c2cc3ccccc3[nH]2)cc1	7	nt	nt	39*	11	31
COc1ccc2[nH]c3c(=O)n(CCCC(=O)NC4CCC(C)CC4)c(=S)[nH]c3c2c1 (centres undefined)	nt	nt	nt	-7	nt	nt
O=S(=O)(c1ccccc1)c1nc(-c2ccc(Cl)cc2)oc1NCCCN1CCOCC1	nt	nt	nt	0	nt	nt
CC(C)(C)n1[nH]c2c3c(ccc2c1=O)C(=O)c1ccccc1C3=O	0	30	42	42*	1	12
Cc1cc(Cl)ccc1N=c1ssnc1Cl	-25	3	2	-37	3	nt
O=C1C=CC(=O)c2c(O)c(CO)c(CO)c(O)c21	nt	nt	nt	49*	nt	39
O=C1C=C(c2c(O)ccc3ccccc23)c2ccccc2C1=O	nt	nt	nt	93*	nt	78
CCN1CCN(C(=O)c2cc(S(=O)(=O)N3CCCCC3)ccc2Cl)CC1	7	nt	nt	-5	nt	nt
O=c1[nH]c(=O)c2nc3c4ccccc4c4ccccc4c3nc2[nH]1	28	38	12	37*	3	-2
COc1ccccc1Nc1nnc(SCc2nnc(-c3cc(OC)c(OC)c(OC)c3)o2)s1	-3	50*	-5	35	-5	33
O=C(Nc1ccc(Br)cc1)NC1CCCCCCC1	-2	nt	nt	-2	nt	nt
CCN(CC)CCNc1cc(C)nc2c1C(=O)C(=O)C=C2N1CCCCC1	21	nt	51*	45*	-1	58
O=C1C=C(Nc2ccc(O)cc2)C(=O)c2ccccc21	-11	nt	nt	18	0	nt
Cc1cc(C)c(S(=O)(=O)Nc2cc(SCC(=O)O)c(O)c3ccccc23)cc1C	72	49	35	54*	7	41
N=C1N(c2ccccc2)C(=S)C(=Nc2ccccc2)N1c1ccccc1	nt	nt	nt	-77	nt	4
Oc1[nH]c2ccc(Br)cc2c1N=NC(=S)Nc1ccc(F)cc1	27	nt	nt	-3	3	nt
Cc1[nH]c2ccccc2c1C(=O)CN1C(=O)C(=O)N(CCC2=CCCCC2)C1=O	nt	nt	nt	1	nt	nt
C[C@@]12C(=O)N(Cc3ccc(F)cc3)CC(=O)N1[C@H]1c3cc(Cl)ccc3OC[C@@H]1[C@@H]2c1ccccc1	nt	nt	nt	4	nt	nt
N#C/C(=C/c1ccc(Br)o1)C(N)=O	11	8	4	-2	3	nt
CN=c1scc(-c2cccs2)n1/N=C/c1ccccc1O	-11	19	-2	4	-2	nt
CCN(CC)c1ccc(C(=C2C=CC(=[N+](CC)CC)C=C2)c2ccc(N(CC)CC)cc2)cc1	nt	nt	nt	54*	nt	12
CC(NC(=O)c1sc2cc([N+](=O)[O-])ccc2c1Cl)C(C)(C)C (centres undefined)	3	-4	10	-76	3	-39*
SMILES	SUMO HTRF inh	Diaph inh CS	G6PDH CS	HKDC1 inhibitor	p97 inhibitor	HKDC1 act conf
CC(OC(=O)c1cc(O)c2ccccc2c1O)C(=O)Nc1ccc(C(N)=O)cc1 (centres undefined)	nt	nt	nt	39*	nt	28
COc1ccc(-c2[nH]c(-c3ccc(SC)cc3)nc2SCC(=O)Nc2nccs2)cc1	-8	22	0	-54	4	-36*
CC(=O)c1c(OC(=O)c2ccccc2)ccnc1C(F)(F)F	nt	nt	nt	-1	nt	nt
COCCn1c(-c2ccccc2Cl)nc2c(c(=O)c3ccccc3n2C)c1=O	19	9	-13	-15	-2	nt
Cc1cc(C(F)(F)F)nc(SCCN2CCCCC2)c1C#N	0	nt	nt	0	nt	nt
Cc1ccccc1NC(=O)CN1C(=O)S/C(=C\c2cccn2-c2cccc(C(=O)O)c2)C1=O	16	9	4	-3	-3	nt
Cc1cccc2nc(CNC(=O)CC3C(=O)NCCN3Cc3cccc(F)c3)cn12 (centres undefined)	4	nt	nt	5	nt	nt
COc1ccccc1Nc1ccc2c(O)cc(S(=O)(=O)O)cc2c1	nt	nt	nt	38*	nt	9
CSc1nc(N(C)CCO)c2sc3nc(-c4ccco4)c4c(c3c2n1)CCC4	39	20	6	47*	5	-18
CC1CC2CCCC(O)=C2C(=O)O1 (centres undefined)	nt	nt	nt	-5	nt	nt
Cc1ccc(NC2=C/C(=N\S(=O)(=O)c3cccs3)c3ccccc3C2=O)c(C)c1	18	20	52*	40*	9	30
COc1cc(OC)cc(C(=O)NC(=S)NNC(=O)c2cnccn2)c1	-135	68*	-16	-42	4	-40*
CC(=O)NC1=C(NC2CCS(=O)(=O)C2)C(=O)c2ccccc2C1=O (centres undefined)	-17	39	-12	14	-2	nt
CCOC(=O)/C(=C\c1cccnc1)C(=O)c1cc(C(C)=O)c(Nc2ccccc2)s1	-9	34	1	42*	4	16
COc1ccc(/C=N\NC(=O)c2cc(O)c(O)c(O)c2)cc1COc1ccc(C(=O)OCC(C)C)cc1	-27	nt	nt	2	nt	nt
O=C(CN1CCN(C(=O)c2ccco2)CC1)Nc1ccc(F)cc1F	3	nt	nt	-6	nt	nt
Cn1c2ccccc2c(=O)c2c(=O)n(C3CCCCCC3)c(C3CCCCC3)nc21	-11	27	2	35	2	2
CC(=O)n1cc(N(C(=O)CCl)c2ccc(Cl)cc2)c2ccccc21	12	nt	nt	58*	14	33
Cc1ccc(C(=O)/C=C/c2cc(Br)cc(Br)c2O)o1	2	nt	nt	36*	nt	9
Nc1ccc(Sc2cc(Cl)nc(N)n2)cc1	0	-3	-27	nt	-2	nt
CCOc1ccc2nc3cc(NCc4ccc(OC)cc4)ccc3c(N)c2c1	18	nt	nt	36*	nt	-4
COc1cc(N=c2ssnc2Cl)c(OC)cc1Cl	2	36	10	-46	2	-57*
CC(=O)Oc1cccc2c1C(=O)C1CC=CC(OC(C)=O)C1C2=O (centres undefined)	nt	nt	nt	-45	nt	-66*
O=C(O)CSc1cc(NS(=O)(=O)c2ccc(Cl)cc2)c2ccccc2c1O	77*	nt	nt	65*	nt	46
O=C(O)c1ccc2ncsc2c1	39	nt	nt	41*	2	48
CCOP(=O)(c1ccc(N(C)C)cc1)C(O)c1ccc(OC)cc1 (centres undefined)	9	nt	nt	56*	nt	-21
CCCC(=O)NC1=C(Cl)C(=O)c2ccccc2C1=O	nt	nt	nt	60*	nt	81
